Measurements collected from several papers.
Lines come from different studies, so protocols differ.
UGT1A9: UDP-glucuronosyltransferase 1A9 (UGT1A9, Homo sapiens, UniProt O60656)

C[C@H](O)c1cc(C(=O)N[C@@H](C)Cn2ccc(-c3ccc(C#N)c(Cl)c3)n2)n[nH]1  IC50 (UGT1A9; enzyme activity, inhibitor; human, liver microsomes): > 100 µM
CC(C)(O)c1cn(-c2ccc(-c3cc(F)c(CO)c(S(C)(=O)=O)c3)cc2)c(C(C)(C)c2cccc(F)c2Cl)n1  clearance (male cynomolgus monkey, plasma; intravenous, 1 mg/kg, single dose): 9.4 mL/min/kg
N#CC(C(=O)Nc1cccc(C(F)(F)F)c1)=C1Sc2nc3ccc(S(=O)(=O)N4CCCC4)cc3nc2S1  viability (WI-38; cell growth or viability, MTT; 3.125 µM, 24 h): 100%
CN(CCC(=O)O)C(=O)c1ccc2c(c1)CC[C@@H]1[C@@H]2CC[C@]2(C)C(c3cncc(F)c3)=CC[C@@H]12  IC50 (UGT1A9; enzyme activity, inhibitor): > 30 µM
O=C1CCCCC1=C1Sc2nc3ccc(S(=O)(=O)N4CCCC4)cc3nc2S1  viability (WI-38; cell growth or viability, MTT; 25 µM, 24 h): 70.8%
N#Cc1cc(NC(=O)[C@H]2c3ccccc3C(=O)N(CC(F)(F)F)[C@@H]2c2cccnc2)ccc1F  half-life (metabolic stability; dog, liver microsomes): > 4 h
CC(C)(O)c1cn(-c2ccc(-c3ccc(CO)c(S(C)(=O)=O)c3)cc2)c(Cc2ccccc2Cl)n1  clearance (cynomolgus monkey, plasma; intravenous, 0.25 mg/kg, single dose): 61 mL/min/kg
CC(=O)c1cc(C(=O)N[C@@H](C)Cn2ccc(-c3ccc(C#N)c(Cl)c3)n2)[nH]n1  IC50 (UGT1A9; enzyme activity, inhibitor; human, liver microsomes): > 50 µM
CON=C(N)c1ccc(-c2ccc(-c3ccc(C(N)=NOC)cc3)o2)cc1  Km (Cytochrome P450 1A1 (CYP1A1, Homo sapiens, UniProt P04798); enzyme activity, substrate): 0.5 µM
